Experimental data taken from ChEMBL document CHEMBL1148178, “Dicranin, an antimicrobial and 15-lipoxygenase inhibitor from the moss Dicranum scoparium” (1993).
Activity calls are given as the source filed them. No cut-off for these calls is given here.

What was measured:
[1] = tested on: Enterococcus faecalis; test: Antibacterial activity against Streptococcus faecalis NCIB 775 at 10 ug/disk after 24 hrs by disk diffusion assay; type: functional; details: read-out: Diameter of inhibition zone
How it was run: (§1)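 Sterile 6 mm filter-paper disc bearing sample set in the centre of a Petri dish of 15 ml plate count agar. Overlaid with 3 ml soft nutrient agar (nutrient broth + 0.7% agar) seeded with 1% of a 16–18 h culture of the test strain. Read-out is the diameter of the growth-free zone around the disc.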

[2] = tested on: Enterococcus faecalis; test: Antibacterial activity against Streptococcus faecalis NCIB 775 at 50 ug/disk after 24 hrs by disk diffusion assay; type: functional; details: read-out: Diameter of inhibition zone
How it was run: (§2)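 Test material loaded onto 6 mm sterile filter-paper discs. Each disc sits at the centre of a plate of 15 ml plate count agar overlaid with 3 ml soft nutrient agar (nutrient broth + 0.7% agar) carrying 1% of a 16–18 h culture. Activity is read as the diameter of the no-growth zone around the disc.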

[3] = tested on: Staphylococcus aureus; test: Antibacterial activity against Staphylococcus aureus T-AQ 49/YF29 at 125 ug/disk after 24 hrs by disk diffusion assay; type: functional; details: read-out: Diameter of inhibition zone; how it was run: as §1
[4] = tested on: Staphylococcus aureus; test: Antibacterial activity against Staphylococcus aureus T-AQ 49/YF29 at 500 ug/disk after 24 hrs by disk diffusion assay; type: functional; details: read-out: Diameter of inhibition zone; how it was run: as §1
[5] = tested on: Bacillus cereus; test: Bactericidal activity against Bacillus cereus NCIB 3329 at 10 ug/ml by liquid culture assay; type: functional, organism-based
How it was run: (§3)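 Wells hold brain heart infusion (200 µl) plus 50 µl inoculum at 10³–10⁵ cfu/ml, with dicranin added as the sodium salt in water (10–200 μg/ml tested). Cultures are incubated at the strain's optimal growth temperature. Duplicate 100 µl samples are taken at 0, 2, 4, 6, 8 and 24 h, diluted in tryptone salt to 10–500 bacteria/plate, plated on plate count agar, and colonies counted after 24 h.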

[6] = tested on: Geobacillus stearothermophilus; test: Antibacterial activity against Bacillus stearothermophilus NCA 1518 at 100 ug/disk after 24 hrs by disk diffusion assay; type: functional; details: read-out: Diameter of inhibition zone; how it was run: as §1
[7] = tested on: Bacillus cereus; test: Bactericidal activity against Bacillus cereus NCIB 3329 at 50 ug/ml by liquid culture assay; type: functional, organism-based; how it was run: as §3
[8] = tested on: Bacillus subtilis; test: Antibacterial activity against Bacillus subtilis NCIB 3610 at 50 ug/disk after 24 hrs by disk diffusion assay; type: functional; details: read-out: Diameter of inhibition zone; how it was run: as §1
[9] = tested on: Staphylococcus aureus; test: Antibacterial activity against Staphylococcus aureus T-AQ 49/YF29 at 50 ug/disk after 24 hrs by disk diffusion assay; type: functional; details: read-out: Diameter of inhibition zone; how it was run: as §1
[10] = tested on: Bacillus subtilis; test: Antibacterial activity against Bacillus subtilis NCIB 3610 at 125 ug/disk after 24 hrs by disk diffusion assay; type: functional; details: read-out: Diameter of inhibition zone; how it was run: as §1
[11] = tested on: Geobacillus stearothermophilus; test: Bacteriostatic activity against Bacillus stearothermophilus NCA 1518 at 50 to 150 ug/ml after 4 hrs by liquid culture assay; type: functional, organism-based; how it was run: as §3
[12] = tested on: Geobacillus stearothermophilus; test: Antibacterial activity against Bacillus stearothermophilus NCA 1518 at 1000 ug/disk after 24 hrs by disk diffusion assay; type: functional; details: read-out: Diameter of inhibition zone; how it was run: as §1
[13] = tested on: Bacillus subtilis; test: Antibacterial activity against Bacillus subtilis NCIB 3610 at 250 ug/disk after 24 hrs by disk diffusion assay; type: functional; details: read-out: Diameter of inhibition zone; how it was run: as §1
[14] = tested on: Bacillus cereus; test: Antibacterial activity against Bacillus cereus NCIB 3329 at 125 ug/disk after 24 hrs by disk diffusion assay; type: functional; details: read-out: Diameter of inhibition zone; how it was run: as §1
[15] = tested on: Geobacillus stearothermophilus; test: Antibacterial activity against Bacillus stearothermophilus NCA 1518 after 24 hrs by disk diffusion assay; type: functional, organism-based; how it was run: as §1
[16] = tested on: Geobacillus stearothermophilus; test: Antibacterial activity against Bacillus stearothermophilus NCA 1518 at 125 ug/disk after 24 hrs by disk diffusion assay; type: functional; details: read-out: Diameter of inhibition zone; how it was run: as §1
[17] = tested on: Enterococcus faecalis; test: Antibacterial activity against Streptococcus faecalis NCIB 775 at 75 ug/disk after 24 hrs by disk diffusion assay; type: functional; details: read-out: Diameter of inhibition zone; how it was run: as §2
[18] = tested on: Geobacillus stearothermophilus; test: Antibacterial activity against Bacillus stearothermophilus NCA 1518 at 10 ug/disk after 24 hrs by disk diffusion assay; type: functional; details: read-out: Diameter of inhibition zone; how it was run: as §1
[19] = tested on: Enterococcus faecalis; test: Antibacterial activity against Streptococcus faecalis NCIB 775 at 25 ug/disk after 24 hrs by disk diffusion assay; type: functional; details: read-out: Diameter of inhibition zone; how it was run: as §2
[20] = tested on: Bacillus cereus; test: Antibacterial activity against Bacillus cereus NCIB 3329 at 1000 ug/disk after 24 hrs by disk diffusion assay; type: functional; details: read-out: Diameter of inhibition zone; how it was run: as §1
[21] = tested on: Staphylococcus aureus; test: Antibacterial activity against Staphylococcus aureus T-AQ 49/YF29 at 25 ug/disk after 24 hrs by disk diffusion assay; type: functional; details: read-out: Diameter of inhibition zone; how it was run: as §1
[22] = tested on: Bacillus subtilis; test: Antibacterial activity against Bacillus subtilis NCIB 3610 at 500 ug/disk after 24 hrs by disk diffusion assay; type: functional; details: read-out: Diameter of inhibition zone; how it was run: as §1
[23] = tested on: Geobacillus stearothermophilus; test: Antibacterial activity against Bacillus stearothermophilus NCA 1518 at 75 ug/disk after 24 hrs by disk diffusion assay; type: functional; details: read-out: Diameter of inhibition zone; how it was run: as §1
[24] = tested on: Staphylococcus aureus; test: Antibacterial activity against Staphylococcus aureus T-AQ 49/YF29 at 1000 ug/disk after 24 hrs by disk diffusion assay; type: functional; details: read-out: Diameter of inhibition zone; how it was run: as §1
[25] = tested on: Bacillus cereus; test: Bactericidal activity against Bacillus cereus NCIB 3329 at 100 ug/ml upto 4 hrs by liquid culture assay; type: functional, organism-based; how it was run: as §3
[26] = tested on: Geobacillus stearothermophilus; test: Antibacterial activity against Bacillus stearothermophilus NCA 1518 at 50 ug/disk after 24 hrs by disk diffusion assay; type: functional; details: read-out: Diameter of inhibition zone; how it was run: as §1

Compound: CC/C=C\C/C=C\C/C=C\CC#CCCCCC(=O)O [DICRANIN]
- zone of inhibition at 10 µg/disc [1]: 6 mm
- zone of inhibition at 50 µg/disc [2]: 12 mm
- zone of inhibition at 125 µg/disc [3]: 17 mm
- zone of inhibition at 500 µg/disc [4]: 22 mm
- Activity [5]: inactive
- zone of inhibition at 100 µg/disc [6]: 16 mm
- Activity [7]: Active
- zone of inhibition at 50 µg/disc [8]: 11 mm
- zone of inhibition at 50 µg/disc [9]: 11 mm
- zone of inhibition at 125 µg/disc [10]: 14 mm
- Activity [11]: Active
- zone of inhibition at 1000 µg/disc [12]: 35 mm
- zone of inhibition at 250 µg/disc [13]: 16 mm
- zone of inhibition at 125 µg/disc [14]: 16 mm
- Activity [15]: Active
- zone of inhibition at 125 µg/disc [16]: 17 mm
- zone of inhibition at 75 µg/disc [17]: 13 mm
- zone of inhibition at 10 µg/disc [18]: 0 mm
- zone of inhibition at 25 µg/disc [19]: 10 mm
- zone of inhibition at 1000 µg/disc [20]: 25 mm
- zone of inhibition at 25 µg/disc [21]: 0 mm
- zone of inhibition at 500 µg/disc [22]: 19 mm
- zone of inhibition at 75 µg/disc [23]: 14 mm
- zone of inhibition at 1000 µg/disc [24]: 23 mm
- Activity [25]: Active
- zone of inhibition at 50 µg/disc [26]: 11 mm
